From ChEMBL document CHEMBL4689842, “EUbOPEN Chemogenomics Library wave 1” (2021)

Tested on: HEK-293T
Experiment: Multiplex assay against HEK293T;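 for Population Tubulin-Different-Phenotype (%): share of the cells with healthy nuclei that show this phenotype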
Assay type: toxicity, cell-based
Conditions: human
Summary of the method: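 Live cells were stained at seeding with Hoechst33342, BioTracker Green Microtubule Cytoskeleton Dye, MitoTracker Red and Annexin V Alexa Fluor 680, then imaged on a CQ1 microscope at 37°C and 5% CO2 after compound addition. CellPathfinder machine-learning gating split cells into Hoechst high-intensity objects or normal cells. Normal cells were split into healthy, pyknosed or fragmented nuclei, and pyknosed cells into mitotic or apoptotic. Tubulin, mitochondrial-mass and membrane-permeability phenotypes are per cents of healthy-nucleus cells.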

[1] = 12 h, 1 µM, compound concentration 1 uM, replicate 1
[2] = 12 h, 1 µM, compound concentration 1 uM, replicate 2
[3] = 12 h, 10 µM, compound concentration 10 uM, replicate 1
[4] = 12 h, 10 µM, compound concentration 10 uM, replicate 2
[5] = 24 h, 1 µM, compound concentration 1 uM, replicate 1
[6] = 24 h, 1 µM, compound concentration 1 uM, replicate 2
[7] = 24 h, 10 µM, compound concentration 10 uM, replicate 1
[8] = 24 h, 10 µM, compound concentration 10 uM, replicate 2
[9] = 48 h, 1 µM, compound concentration 1 uM, replicate 1
[10] = 48 h, 1 µM, compound concentration 1 uM, replicate 2
[11] = 48 h, 10 µM, compound concentration 10 uM, replicate 1
[12] = 48 h, 10 µM, compound concentration 10 uM, replicate 2

SMILES: c1cn2cc(-c3ccc4cn[nH]c4c3)nc(Nc3ccc(N4CCOCC4)cc3)c2n1 [ENTOSPLETINIB]
- Population Apoptotic (%) [1]: 54%
- Population Fragmented Nuclei (%) [1]: 8%
- Population Healthy Nuclei (%) [1]: 40%
- Population Hoechst High Intensity Objects (%) [1]: 16%
- Population Membrane Permeable-Phenotype (%) [1]: 0%
- Population Mitochondria Different-Phenotype (%) [1]: 95%
- Population Mitotic Cells (%) [1]: 45%
- Population Normal (%) [1]: 83%
- Population Pyknosed Nuclei (%) [1]: 50%
- Population Tubulin-Different-Phenotype (%) [1]: 74%
- Total Cell Count [1]: 207
- Population Apoptotic (%) [2]: 22%
- Population Fragmented Nuclei (%) [2]: 2%
- Population Healthy Nuclei (%) [2]: 36%
- Population Hoechst High Intensity Objects (%) [2]: 4%
- Population Membrane Permeable-Phenotype (%) [2]: 10%
- Population Mitochondria Different-Phenotype (%) [2]: 57%
- Population Mitotic Cells (%) [2]: 77%
- Population Normal (%) [2]: 95%
- Population Pyknosed Nuclei (%) [2]: 60%
- Population Tubulin-Different-Phenotype (%) [2]: 57%
- Total Cell Count [2]: 197
- Population Apoptotic (%) [3]: 41%
- Population Fragmented Nuclei (%) [3]: 77%
- Population Healthy Nuclei (%) [3]: 6%
- Population Hoechst High Intensity Objects (%) [3]: 27%
- Population Membrane Permeable-Phenotype (%) [3]: 8%
- Population Mitochondria Different-Phenotype (%) [3]: 89%
- Population Mitotic Cells (%) [3]: 58%
- Population Normal (%) [3]: 72%
- Population Pyknosed Nuclei (%) [3]: 16%
- Population Tubulin-Different-Phenotype (%) [3]: 81%
- Total Cell Count [3]: 1068
- Population Apoptotic (%) [4]: 35%
- Population Fragmented Nuclei (%) [4]: 52%
- Population Healthy Nuclei (%) [4]: 8%
- Population Hoechst High Intensity Objects (%) [4]: 22%
- Population Membrane Permeable-Phenotype (%) [4]: 7%
- Population Mitochondria Different-Phenotype (%) [4]: 85%
- Population Mitotic Cells (%) [4]: 64%
- Population Normal (%) [4]: 77%
- Population Pyknosed Nuclei (%) [4]: 38%
- Population Tubulin-Different-Phenotype (%) [4]: 85%
- Total Cell Count [4]: 431
- Population Apoptotic (%) [5]: 43%
- Population Fragmented Nuclei (%) [5]: 6%
- Population Healthy Nuclei (%) [5]: 52%
- Population Hoechst High Intensity Objects (%) [5]: 15%
- Population Membrane Permeable-Phenotype (%) [5]: 6%
- Population Mitochondria Different-Phenotype (%) [5]: 93%
- Population Mitotic Cells (%) [5]: 56%
- Population Normal (%) [5]: 84%
- Population Pyknosed Nuclei (%) [5]: 41%
- Population Tubulin-Different-Phenotype (%) [5]: 72%
- Total Cell Count [5]: 227
- Population Apoptotic (%) [6]: 24%
- Population Fragmented Nuclei (%) [6]: 4%
- Population Healthy Nuclei (%) [6]: 60%
- Population Hoechst High Intensity Objects (%) [6]: 2%
- Population Membrane Permeable-Phenotype (%) [6]: 5%
- Population Mitochondria Different-Phenotype (%) [6]: 48%
- Population Mitotic Cells (%) [6]: 75%
- Population Normal (%) [6]: 97%
- Population Pyknosed Nuclei (%) [6]: 35%
- Population Tubulin-Different-Phenotype (%) [6]: 61%
- Total Cell Count [6]: 259
- Population Apoptotic (%) [7]: 33%
- Population Fragmented Nuclei (%) [7]: 75%
- Population Healthy Nuclei (%) [7]: 8%
- Population Hoechst High Intensity Objects (%) [7]: 28%
- Population Membrane Permeable-Phenotype (%) [7]: 11%
- Population Mitochondria Different-Phenotype (%) [7]: 85%
- Population Mitotic Cells (%) [7]: 66%
- Population Normal (%) [7]: 71%
- Population Pyknosed Nuclei (%) [7]: 15%
- Population Tubulin-Different-Phenotype (%) [7]: 75%
- Total Cell Count [7]: 988
- Population Apoptotic (%) [8]: 40%
- Population Fragmented Nuclei (%) [8]: 51%
- Population Healthy Nuclei (%) [8]: 12%
- Population Hoechst High Intensity Objects (%) [8]: 20%
- Population Membrane Permeable-Phenotype (%) [8]: 4%
- Population Mitochondria Different-Phenotype (%) [8]: 88%
- Population Mitotic Cells (%) [8]: 59%
- Population Normal (%) [8]: 79%
- Population Pyknosed Nuclei (%) [8]: 35%
- Population Tubulin-Different-Phenotype (%) [8]: 93%
- Total Cell Count [8]: 430
- Population Apoptotic (%) [9]: 43%
- Population Fragmented Nuclei (%) [9]: 10%
- Population Healthy Nuclei (%) [9]: 71%
- Population Hoechst High Intensity Objects (%) [9]: 7%
- Population Membrane Permeable-Phenotype (%) [9]: 1%
- Population Mitochondria Different-Phenotype (%) [9]: 56%
- Population Mitotic Cells (%) [9]: 56%
- Population Normal (%) [9]: 92%
- Population Pyknosed Nuclei (%) [9]: 17%
- Population Tubulin-Different-Phenotype (%) [9]: 45%
- Total Cell Count [9]: 307
- Population Apoptotic (%) [10]: 18%
- Population Fragmented Nuclei (%) [10]: 6%
- Population Healthy Nuclei (%) [10]: 74%
- Population Hoechst High Intensity Objects (%) [10]: 2%
- Population Membrane Permeable-Phenotype (%) [10]: 5%
- Population Mitochondria Different-Phenotype (%) [10]: 21%
- Population Mitotic Cells (%) [10]: 81%
- Population Normal (%) [10]: 97%
- Population Pyknosed Nuclei (%) [10]: 19%
- Population Tubulin-Different-Phenotype (%) [10]: 55%
- Total Cell Count [10]: 378
- Population Apoptotic (%) [11]: 23%
- Population Fragmented Nuclei (%) [11]: 64%
- Population Healthy Nuclei (%) [11]: 18%
- Population Hoechst High Intensity Objects (%) [11]: 25%
- Population Membrane Permeable-Phenotype (%) [11]: 6%
- Population Mitochondria Different-Phenotype (%) [11]: 43%
- Population Mitotic Cells (%) [11]: 76%
- Population Normal (%) [11]: 74%
- Population Pyknosed Nuclei (%) [11]: 16%
- Population Tubulin-Different-Phenotype (%) [11]: 57%
- Total Cell Count [11]: 913
- Population Apoptotic (%) [12]: 26%
- Population Fragmented Nuclei (%) [12]: 47%
- Population Healthy Nuclei (%) [12]: 25%
- Population Hoechst High Intensity Objects (%) [12]: 20%
- Population Membrane Permeable-Phenotype (%) [12]: 4%
- Population Mitochondria Different-Phenotype (%) [12]: 71%
- Population Mitotic Cells (%) [12]: 73%
- Population Normal (%) [12]: 79%
- Population Pyknosed Nuclei (%) [12]: 27%
- Population Tubulin-Different-Phenotype (%) [12]: 93%
- Total Cell Count [12]: 444
